Compounds with a hit are over-represented: about 4.1% of the library has one in this group of screens.
Redox H2O2 prof: compounds producing H2O2 with reducing agent – biochemical, NIH compound library profiling, artefact control for MLSCN library redox annotation, primary screen. 200,000 compounds, 0.03% hits. activation, % at 10 µM. DTT-dependent redox cycling H2O2, phenol red/HRP absorbance; 100% = 100 µM peroxide control, 0% = buffer;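 active = activation of at least 50% relative to the plate's high and low controls in the primary single-dose screen; inactive = activation below 50%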;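 also: compound incubated with DTT at 0.8 mM final as the reducing agent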
Dynein cargo inh: blocks dynein driven cargo transport along microtubules | 3617.4 mouse cells, GR-EGFP nuclear translocation imaging; test concentration mostly 20 µM; stimulated with dexamethasone, 1 µM; stronger effect = lower value | z-score, hits read low | 220,000 compounds, 0.47% hits;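 active = plate z-score of nuclear minus cytoplasmic receptor signal below a set negative limit, without overly bright fluorescence or cell loss, cut at about -3.5 in these data, passing the limit was not always enough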;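 also: z-score of nuclear minus cytoplasmic ring GR-EGFP intensity difference per well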
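medium = tetracycline-free induction medium containing charcoal-stripped FBS | probe or stimulus = dexamethasone, 1.0 µM final | timing = 48 h induction, then 1 h compound, then 30 min agonist, 37 °C | detection = automated 10x imaging of fixed Hoechst-stained cells | read-out basis = nuclear versus cytoplasmic GR-EGFP signal, averaged per well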
Cl transport mod: KCC2 (human) Cl- transport modulation; B-score of Tl+ flux slope (higher = more flux/activation; lower = inhibition) at 10 µM; AID 1456; 190,000 compounds, 2.2% hits; KCC2 cells, thallium flux FluoZin-2 fluorescence;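 active = thallium flux slope and its plate-corrected score both differing from the plate sample mean at a set confidence after two filtering rounds, in either direction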;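 also: slope of fluorescence scaled to starting intensity during 10 to 20 s after thallium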
Autophagy mod: autophagy modulation, high-content screen; 190,000 compounds, 0.98% hits; calls only at 10 µM (by protocol); MEF GFP-LC3 puncta imaging; test concentration mostly 10 µM; AID 463193;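 active = percentage of spot-positive cells more than 3 SD above its plate mean, without a fluorescence outlier flag or 80% toxicity; inconclusive = no clear call, values can overlap the other calls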;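 also: spot-positive cell cutoff set from DMSO-treated cells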
ROMK primary: modulators of human ROMK potassium channel; P48048; B-score at 10 µM; 130,000 compounds, 2% hits; Tet-inducible ROMK, thallium flux fluorescence; actives lie on both sides;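 active = signal ratio slope over the read window, or its plate-corrected B-score, at least 3 SD from the plate mean, either direction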;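 also: B-score of the F/F0 ratio slope over 7 to 12 s after thallium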
Target sequence (P48048 whole entry, looked up): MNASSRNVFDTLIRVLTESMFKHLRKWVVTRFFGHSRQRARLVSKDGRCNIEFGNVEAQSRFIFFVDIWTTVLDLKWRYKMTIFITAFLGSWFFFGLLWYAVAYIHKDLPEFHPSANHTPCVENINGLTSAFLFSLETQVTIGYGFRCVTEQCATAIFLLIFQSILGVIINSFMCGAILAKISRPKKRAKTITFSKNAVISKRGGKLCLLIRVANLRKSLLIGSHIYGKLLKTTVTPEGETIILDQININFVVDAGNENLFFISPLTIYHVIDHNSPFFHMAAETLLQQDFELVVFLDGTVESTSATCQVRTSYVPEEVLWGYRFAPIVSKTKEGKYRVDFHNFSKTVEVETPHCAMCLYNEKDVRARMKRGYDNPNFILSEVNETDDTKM
Dynein inh conf: dynein cargo transport inhibition, confirmation | shares compounds with Dynein cargo inh | 3617.4 GR-EGFP nuclear translocation imaging, dexamethasone-induced | calls only at 20 µM | 1,000 compounds, 69% hits | AID 463116;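 active = inhibition of receptor movement into the nucleus at or above a set limit in both runs, with normal cell brightness and cell count; inconclusive = limit reached in only one run, brightness and count normal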;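 also: dexamethasone at 1 µM final in well for 30 min; nuclear minus cytoplasmic GR-EGFP mean intensity difference in channel 2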
* hit, by the source's call; i = inactive; ? = inconclusive; / = no result shown; + = active, no number.

SMILES	Redox H2O2 prof	Dynein cargo inh	Cl transport mod	Autophagy mod	ROMK primary	Dynein inh conf
COc1ccc(-c2nc(C)c(C(C)=O)n2O)cc1[N+](=O)[O-]	0	-0.27	0.5	i	-0.25	/
COCCCNc1nc2c(-c3ccc(Cl)cc3)nnn2c2ccccc12	1	-4.2*	-0.032	i	0.59	i
O=C1NCC(COc2ccc(Cl)cc2)O1 (stereo unspecified)	0	-0.11	0.72	i	-0.41	/
COc1cc(NC(=S)NCCc2ccc(S(N)(=O)=O)cc2)c(OC)cc1Cl	-1	1	2	i	-0.15	/
O=c1c(C(c2nnnn2C2CCCCC2)N2CCCCC2)coc2ccc(Cl)cc12 (stereo unspecified)	-1	-4*	-1.2	i	-0.8	+
COc1ccc2nc(N3CCCC3)c(C#N)cc2c1	2	-4.2*	i	i	/	i
CCOC(=O)C1(CCCc2ccccc2)CCN(C(=O)C2=C(C)OCCO2)CC1	-1	-3.5*	-4.5	i	-1.1	?
CN=c1scc(-c2cccs2)n1/N=C/c1ccccc1O	0	1	-1.6	i	/	/
Cc1ccc(NC(=O)COC(=O)[C@H](C)N2C(=O)C3CC=CCC3C2=O)cc1S(=O)(=O)N(C)C (stereo partly specified)	-1	1.3	0.15	i	0.39	/
O=C(NC1CCCC1)C(c1ccncc1)N(CCCN1CCOCC1)C(=O)c1ccc(-c2ccccc2)[nH]1 (stereo unspecified)	0	0.31	-2	i	-0.48	/
CCS(=O)(=O)C(C)(CCl)C(=O)Nc1ccc(C(=O)OC)cc1 (stereo unspecified)	/	0.44	1.4	/	/	/
CC(C)(C)C1CCc2sc(-c3nnc(CCl)o3)cc2C1 (stereo unspecified)	1	-4.2*	0.5	i	0.2	+
CCOC(=O)C1=C(O)c2ccccc2C(=O)/C1=C\c1ccc(CC)cc1	9	-4.7	/	i	/	i
CCOC(=O)/C(=C\C=C1/Sc2cc(OCC)c(OCC)cc2N1CC)C(C)=O	0	-3.7	i	+	/	i
O=C(CN1CCN(S(=O)(=O)c2ccccc2[N+](=O)[O-])CC1)NC(=O)NCc1ccco1	-1	-3.6*	-0.35	i	-0.4	i
O=C(c1coc(=O)c(Br)c1)N1CCC(C(O)(c2ccccc2)c2ccccc2)CC1	/	-4.5*	-0.052	/	-0.31	+
CC(C)CN(C)Cc1c(C(=O)N2CCc3ccccc3C2)nc2ccc(Cl)cn12	0	-0.58	-0.22	i	0.54	/
O=C(CCl)Nc1ccc(-c2ccccc2)cc1	0	-5.4*	0.43	i	-2	+
O=C1NC2(CCSC2)C(=O)N1CC(=O)N(Cc1ccccc1)C1CCS(=O)(=O)C1 (stereo unspecified)	/	-0.28	1	/	-0.039	/
Cc1ccc(/C=C/C(=O)Nc2ccc(Oc3ccccc3)cc2)o1	0	-3.6*	-2.5	i	-0.5	i
CCNc1ccc(Br)cc(C(=O)/C=C/c2c(Cl)cccc2Cl)c1=O	3	-5.6	/	+	0.082	+
CCCC(=O)Nc1ccc(NC(=S)NC(=O)c2cccs2)cc1	0	-0.33	/	i	/	/
Cc1ccc(-c2c[nH]c(=S)n2-c2ccccc2F)cc1	0	-0.73	3	i	0.0049	/
COc1ccc(C(=O)CCN2CCN(c3ccccc3OC)CC2)cc1	3	-4.4*	-0.32	i	-1.2	+
O=C(NC1CCCCCCC1)c1ccccc1O	2	0.33	-0.1	i	/	/
SMILES	Redox H2O2 prof	Dynein cargo inh	Cl transport mod	Autophagy mod	ROMK primary	Dynein inh conf
O=C(c1ccccc1)c1ccccc1N1C(=O)C=CC1=O	/	-4.4*	/	/	/	+
CCOC(=O)C(=Cc1ccc(OCc2ccc([N+](=O)[O-])cc2)c(OC)c1)C(=O)OCC	-2	-4.1*	/	i	/	+
OCCNc1ncnc2c1c(-c1ccccc1)c(-c1ccccc1)n2Cc1ccco1	0	-0.1	-2.8	i	-1	/
O=C1C2C3C=CC(CO)(O3)C2C(=O)N1c1ccc(-c2ccccc2)cc1 (stereo unspecified)	-2	-4.4*	/	i	-0.089	+
CSc1nc(-c2ccccc2)nc(N2CCOCC2)c1C(C)=O	0	2	-2.4	i	-0.3	/
Cc1ccccc1C([O-])=Nc1ccc[n+](-c2nc3ccccc3nc2NS(=O)(=O)c2ccccc2)c1	/	0.16	0.51	/	-1.2	/
CC[n+]1c(/C=C/C=C/N(C(C)=O)c2ccccc2)sc2ccccc21	2	-3.9*	/	+	/	+
COc1ccc(C(=O)OCC(=O)NCCN2C(=O)CSC2=O)cc1	0	-1	0.041	i	0.85	/
O=C(Nc1nc(-c2ccccc2)cs1)c1cccnc1	0	-0.83	/	i	-0.65	/
Cc1onc(-c2c(Cl)cccc2Cl)c1-c1nc2cc(Cl)ccc2c(=O)o1	/	-4.1*	-0.87	/	/	+
O=C(CS(=O)c1ccc(C(F)(F)F)cc1[N+](=O)[O-])Oc1ccccc1 (stereo unspecified)	2	-3.9*	-0.0039	i	/	+
CC(=O)Cn1ncc(Br)c(Br)c1=O	0	-4.6*	-1.5	+	1	+
COC(CNC(=O)c1ccc2c3c(onc13)-c1ccccc1C2=O)OC	/	-4.9*	i	/	/	+
O=S(=O)(NCc1cc(-c2ccccc2Cl)no1)c1ccc(Cl)cc1	2	-0.098	/	i	/	/
N#CC1=C(N)OC2=C(CC/C2=C\c2ccccc2)C1c1ccccc1 (stereo unspecified)	1	-4.3	/	i	/	+
CC(=O)Nc1sc(/C(C#N)=C\c2cccc(Cl)c2)nc1-c1ccc(C)cc1	1	-5.9	0.048	?	/	i
CCN1/C(=C/C=C/c2oc3ccc4ccccc4c3[n+]2CC)Oc2ccc3ccccc3c21	1	-7.1*	/	?	/	+
CCc1sc(C(C2C(=O)CC(C)(C)CC2=O)C2C(=O)CC(C)(C)CC2=O)cc1[N+](=O)[O-]	-1	-5.2*	-0.87	i	-0.53	i
O=C(CCCOc1ccc(Cl)cc1Cl)Nc1ccc(O)cc1C(=O)O	/	-0.92	-2	/	/	/
CCN1CCN(C2=C(Cl)C(=O)N(Cc3ccccc3)C2=O)CC1	0	-4.7*	-0.6	i	/	+
Cc1ccccc1-n1ncc(C(C)NC(=O)c2ccco2)c1C (stereo unspecified)	-1	-1	0.55	i	/	/
ClCc1nnc(-c2cc3c(s2)CCCC3)o1	0	-4.5*	0.8	i	-2	?
CC1CCN(S(=O)(=O)c2ccc(S(=O)(=O)N3CCC4(CC3)OCCO4)cc2)CC1	0	1.5	-0.47	i	-0.41	/
O=S(=O)(CCSc1ccccn1)c1nc2ccccc2s1	1	-4*	0.11	+	/	+
CCn1nc([N+](=O)[O-])c(C(C#N)c2nc3cc(C(F)(F)F)ccc3s2)c(Cl)c1=O (stereo unspecified)	0	-4.4*	-5.7*	i	-5*	+

Screening data (PubChem)
